“And” between values parts separate entries of the source, which are not always exact repeats. Equal values may be shown once.
Assays:
[1] = tested on: intracranial aneurysm (IA); assay: Rat IA model, histological analysis of induced IAs; assay type: in vivo, Sprague–Dawley rats; conditions: for growth (size) of induced IAs: KRP‐203 0.01 and BAF312 0.3 mg·kg^−1 daily
Summary of the method: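 IA induced at the right ACA-OA bifurcation, contralateral to carotid ligation. Rats randomized and given test compound p.o. (suspended in 0.5% methylcellulose) throughout. Specimens prepared at 12 weeks; 5 μm sections immunostained. Aneurysm size and infiltrating macrophage number assessed.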

[2] = tested on: lymphocytes / monocytes in peripheral blood; assay: Peripheral blood lymphocyte and monocyte count in rat IA model; assay type: in vivo, Sprague–Dawley rats; conditions: rats
Summary of the method: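 Oral dosing after IA induction. Agonist suspended in 0.5% methylcellulose; antagonist suspended in 5% arabic gum and given twice daily. Peripheral lymphocyte and monocyte counts taken after the dosing period (4 weeks for the antagonist).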

[3] = tested on: HCtAEC monolayer; assay: Permeability assay; assay type: cell-based, human; conditions: for effect on the ASP4058‐mediated inhibition of endothelial permeability: ASP4058 100 nM, TASP0277308 pretreated 1 h, EHop‐016 30 min
Summary of the method: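 HCtAECs (10^5 per well) grown overnight on collagen-coated Transwell inserts (0.4 μm pore) in growth medium, then overnight in serum-free defined medium. Compound or vehicle (0.1% DMSO) added to both compartments for 1 h. 250 μg·mL−1 FITC-dextran (2000 kDa) then added to the upper compartment; diffusion into the lower compartment read after 1 h (ex 490/em 520 nm). Antagonist pretreatment 1 h or Rac inhibitor 30 min, before 100 nM agonist. Duplicates, 37°C.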

[4] = Systemic blood pressure; assay type: in vivo, Sprague–Dawley rats; conditions: rats
Summary of the method: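 Oral dosing after IA induction, vehicle 0.5% methylcellulose. Blood pressure measured in conscious rats by tail-cuff, without anaesthesia. Systolic, mean and diastolic values each taken as the mean of at least three measurements.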

[5] = tested on: intracranial aneurysm (IA); assay: Non‐human primate model of IAs; assay type: in vivo; conditions: Macaca fascicularis, 0.1 mg·kg^−1 once daily, 52 weeks, n = 3
Summary of the method: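 Female Macaca fascicularis (11 years old, 3.4 kg average), held under a 12 h light–dark cycle. IAs induced by two-step surgery at a 2 week interval. Test compound given once daily. At 52 weeks, five intracranial bifurcation sites per animal examined for IA formation, scored as breakage of the lamina elastica.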

[6] = tested on: hS1P1; conditions: S1P2, S1P3, S1P4 versus S1P1/S1P5; ref Yamamoto et al., 2014; cited from earlier work
[7] = biological target: S1P1 receptors in HCtAECs (Homo sapiens, UniProt P21453); assay: cAMP assay; assay type: cell-based
Summary of the method: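 HCtAECs seeded at 2 × 10^4 per well and kept overnight. Test compound diluted in HBSS (pH 7.2) containing 5 mM HEPES (pH 7.5), 0.1% fatty-acid-free BSA and 0.5 mM IBMX. Cells stimulated with 1 μM forskolin plus compound for 20 min at 37°C. Lysis in HEPES/CaCl2/Triton X-100 buffer; cAMP measured with a LANCE cAMP kit. Duplicates.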

[8] = biological target: S1P1 receptors expressed on HCtAEC (Homo sapiens, UniProt P21453); assay: S1P1 receptor internalization assay; assay type: cell-based; conditions: mean ± SEM, n = 5
Summary of the method: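 HCtAECs (10^5 per well) seeded overnight, then exposed for 1 h at 37°C to test compound diluted in serum-free defined medium. Cells washed in ice-cold PBS and detached with Accutase. Staining with mouse anti-S1P1 (30 min on ice), then PE anti-mouse IgG; IgG2b isotype control; dead cells excluded by 7-AAD or SYTOX Blue. Isotype-subtracted geoMFI normalized to vehicle, expressed as % of control.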

[9] = tested on: THP‐1 cells; assay: Chemotaxis assay; assay type: cell-based, human; conditions: 100 nM ASP4058, MCP‐1 10 ng·mL^−1, 3 h
Summary of the method: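 Migrated-cell Transwell assay (5.0 μm pore) without an endothelial layer. Test compound diluted in RPMI 1640 with 0.1% fatty-acid-free BSA; compound or vehicle (0.1% DMSO) added to both compartments. THP-1 cells (5 × 10^5 per well) added to the upper and MCP-1 (10 ng·mL−1) to the lower compartment simultaneously. After 3 h at 37°C, migrated cells quantified by ATP-based luminescence; duplicates.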

[10] = Plasma concentration of ASP4058 in rat aneurysm model; assay type: in vivo, rats
Summary of the method: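 Rats dosed orally at 0.01 mg·kg−1 for 12 weeks. Plasma collected just before and 1, 2, 4, 8 and 24 h after the last dose. Plasma separated by centrifugation and stored at −20°C or lower. Samples prepared by protein precipitation and quantified by HPLC–tandem mass spectrometry.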

[11] = rats, oral, 14 days at 0.1 mg·kg^−1; ref Yamamoto et al., 2014; cited from earlier work
[12] = tested on: IA walls at ACA‐OA bifurcation; assay: In vivo vascular permeability assay; design: species or system Sprague–Dawley rats; conditions: day 7, BAPN
Summary of the method: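 Rats after IA induction, with 3-aminopropionitrile to facilitate formation, dosed p.o. once daily from just after surgery; vehicle 0.5% methylcellulose. On day 7, under deep anaesthesia, Evans blue (45 mg·kg−1) injected intra-arterially via the right common carotid (proximal side clamped), then 4% paraformaldehyde perfusion. Age-matched Sprague–Dawley rats served as controls. Frozen sections imaged confocally (ex 620/em 680 nm); stained area thresholded, particles >4 pixel square counted.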

[13] = tested on: THP‐1 cells across HCtAEC monolayer; assay: Trans‐endothelial migration assay; assay type: cell-based, human; conditions: MCP‐1 100 ng·mL^−1, 3 h
Summary of the method: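 HCtAECs (10^5 per well) grown overnight on Transwell inserts (5.0 μm pore) in growth medium. Compound in serum-free defined medium, or vehicle (0.1% DMSO), added to both compartments. At the same time, THP-1 cells (5 × 10^5) added above and MCP-1 (100 ng·mL−1) below. After 3 h at 37°C, migrated cells quantified by ATP luminescence. Antagonist co-added with 100 nM agonist; duplicates.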

[14] = rats, TASP0277308 100 or 300 mg·kg^−1 p.o. twice daily, 4 weeks, BAPN
[15] = TASP0277308 100 or 300 mg·kg^−1 p.o. twice daily, 4 weeks
[16] = KRP‐203 0.01 or BAF312 0.3 mg·kg^−1, 4 weeks after IA induction
[17] = p.o., 12 weeks after IA induction

S1P1 receptors expressed on HCtAEC, sequence (P21453 whole entry): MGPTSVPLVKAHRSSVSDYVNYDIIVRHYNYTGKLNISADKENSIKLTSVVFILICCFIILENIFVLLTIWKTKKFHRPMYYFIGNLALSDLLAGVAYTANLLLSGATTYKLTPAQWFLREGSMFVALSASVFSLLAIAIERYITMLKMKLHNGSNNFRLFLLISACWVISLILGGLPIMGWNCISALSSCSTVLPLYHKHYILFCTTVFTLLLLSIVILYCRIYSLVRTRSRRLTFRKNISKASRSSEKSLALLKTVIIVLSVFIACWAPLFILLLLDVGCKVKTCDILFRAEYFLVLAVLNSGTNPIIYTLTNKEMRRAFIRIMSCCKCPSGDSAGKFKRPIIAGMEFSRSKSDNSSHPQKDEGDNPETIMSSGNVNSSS
S1P1 receptors in HCtAECs, sequence (P21453 whole entry): as above

CCn1c(Oc2cccc(N3CCN(C)CC3)c2)nnc1[C@@H](C)NS(=O)(=O)c1ccc(Cl)c(Cl)c1 [TASP0277308, 3,4‐dichloro‐N‐[(1R)‐1‐{4‐ethyl‐5‐[3‐(4‐methylpiperazin‐1‐yl)phenoxy]‐4H‐1,2,4‐triazol‐3‐yl}ethyl]benzenesulfonamide, reference compound]
macrophage infiltration in IA lesions [1, 14]: did not suppress
size of the IA [1, 14]: did not suppress either the macrophage infiltration in IA lesions or reduce the size
peripheral lymphocyte count [2, 15]: potently decreased
peripheral monocyte count [2, 15]: without influencing
effect on the ASP4058‐mediated inhibition of endothelial permeability [3]: reversed
systemic blood pressure [4, 15]: without influencing

Cl.NC(CO)(CO)CCc1ccc(Sc2cccc(OCc3ccccc3)c2)cc1Cl [KRP‐203, 2‐amino‐2‐[2‐(4‐{[3‐(benzyloxy)phenyl]sulfanyl}‐2‐chlorophenyl)ethyl]propane‐1,3‐diol hydrochloride, reference compound]
growth (size) of induced IAs ([1]; rats, 4 weeks, BAPN): significantly suppressed the growth
systemic blood pressure [4, 16]: without influencing

CCCCCCCCc1ccc(CCC(N)(CO)CO)cc1.Cl [fingolimod, 2‐amino‐2‐[2‐(4‐octylphenyl)ethyl]propane‐1,3‐diol hydrochloride, reference compound]
size of IAs induced ([1]; rats, fingolimod daily during whole period, 4 weeks, BAPN): significantly exacerbated the IA size
systemic blood pressure ([4]; fingolimod for 4 weeks after IA induction): without influencing

CCc1cc(/C(C)=N/OCc2ccc(C3CCCCC3)c(C(F)(F)F)c2)ccc1CN1CC(C(=O)O)C1 [BAF312, 1‐{4‐[(1E)‐N‐{[4‐cyclohexyl‐3‐(trifluoomethyl)benzyl]oxy}ethanimidoyl]‐2‐ethylbenzyl}azetidine‐3‐carboxylic acid, reference compound]
growth (size) of induced IAs ([1]; rats, 4 weeks, BAPN): significantly suppressed the growth
systemic blood pressure [4, 16]: without influencing

C[C@H](Oc1ccc(-c2nc(-c3ccc4[nH]cnc4c3)no2)cc1C(F)(F)F)C(F)(F)F.Cl [ASP4058, 5‐{5‐[3‐(trifluoromethyl)‐4‐{[(2S)‐1,1,1‐trifluoropropan‐2‐yl]oxy}phenyl]‐1,2,4‐oxadiazol‐3‐yl}‐1H–benzimidazole hydrochloride]
IA formation compared with the vehicle‐treated group [5]: tended to be suppressed
potency for other S1P receptor subtypes relative to S1P1 and S1P5 (times less) [6]: at least 100 times
IA development measured by the size of the IA induced ([1]; rat model, p.o. during entire period of IA induction, 12 weeks): dose‐dependently suppressed IA development
incidence of IAs ([1]; rat model, p.o. during whole period, 12 weeks): did not affect the incidence
dose at which the suppressive effect on the size of the IA was observed ([1]; rat model, p.o., 12 weeks): 0.01 mg/kg
macrophage infiltration in the lesion ([1]; rat model, p.o., 12 weeks after induction): inhibited the macrophage infiltration
expression of MCP‐1 in the IA lesion ([1]; rats, ASP4058 0.03 mg·kg^−1, immunostaining): almost completely suppressed
IA‐associated degenerative change of the media (thinning of smooth muscle layer) ([1]; rats, ASP4058 0.03 mg·kg^−1, α‐SMA staining, 12 weeks): ameliorated the IA‐associated degenerative change of the media
enlargement of pre‐existing aneurysm ([1]; rats, ASP4058 0.1 mg·kg^−1 once daily started 1 week after IA induction, examined at 7 weeks, BAPN): significantly inhibited the enlargement
IC50 [7]: 2.1 nM
peripheral lymphocyte number ([2]; ASP4058 0.01 mg·kg^−1 p.o., 12 weeks): did not decrease
monocyte count in peripheral blood ([2]; ASP4058 p.o., 12 weeks after IA induction): without significantly influencing
dose at which the decrease in lymphocyte count reached a plateau [2, 17]: 0.1 mg/kg
dose suppressing the lymphocyte number in peripheral blood [2, 17]: higher than 0.03 mg·kg^−1
S1P1 receptor expression level on HCtAECs (surface, δ geoMFI) ([8]; 100 nM ASP4058, 1 h): 86 ± 14 % of control
S1P1 receptor expression level on HCtAECs (surface, δ geoMFI) ([8]; 1000 nM ASP4058, 1 h): 23 ± 4.3 % of control
MCP‐1‐dependent migration (chemotaxis) of THP‐1 cells without HCtAEC monolayer [9]: failed to inhibit
Plasma concentration, 4 h ([10]; 0.01 mg·kg^−1, 12 weeks, 4 h after last administration, mean ± SEM, n = 3): 8.8 ± 1.6 nM
Plasma concentration, 24 h ([10]; 0.01 mg·kg^−1, 12 weeks, 24 h after last administration, mean ± SEM, n = 3): 4.5 ± 0.6 nM
Plasma concentration, Pre ([10]; 0.01 mg·kg^−1, 12 weeks, just before last administration, mean ± SEM, n = 3): 5.4 nM and 5.4 ± 0.7 nM
concentration at 1 h ([10]; plasma, oral, 0.01 mg·kg^−1): 6.3 ± 0.9 nM
concentration at 2 h ([10]; plasma, oral, 0.01 mg·kg^−1): 4.9 ± 1.6 nM
concentration at 4 h ([10]; plasma, oral, 0.01 mg·kg^−1): 8.8 nM
concentration at 8 h ([10]; plasma, oral, 0.01 mg·kg^−1): 7.9 ± 1.4 nM
concentration at 24 h ([10]; plasma, oral, 0.01 mg·kg^−1): 4.5 nM
plasma concentration at the maximum [11]: 0.0164 ± 0.000463 µg/mL
plasma concentration at the maximum (equivalent) [11]: 37.1 ± 1.05 nM
Evans blue leakage (stained area) at the ACA‐OA bifurcation after IA induction ([12]; rats, 0.1 mg·kg^−1 p.o. once daily): almost complete suppression
Evans blue leakage (stained area) at the ACA‐OA bifurcation after IA induction ([12]; rats, 0.01, 0.1 mg·kg^−1 p.o. once daily): dose‐dependently ameliorated
leakage of FITC‐dextran (2000 kDa) across the endothelial monolayer ([3]; 10 nM ASP4058, 1 h treatment, 1 h diffusion, concentration‐dependent): statistically significant inhibition
MCP‐1‐induced trans‐endothelial migration of THP‐1 cells [13]: concentration‐dependently inhibited
blood pressure ([4]; ASP4058 0.1 mg·kg^−1 started 1 week after induction, measured at 7 weeks): without affecting the blood pressure
systemic blood pressure ([4]; ASP4058 p.o. for 12 weeks after IA induction): without significantly influencing

CCn1c2ccccc2c2cc(Nc3ccnc(NCCCN4CCOCC4)n3)ccc21 [EHop‐016]
effect on the ASP4058‐mediated inhibition of endothelial permeability [3]: ameliorated the effect of ASP4058 on permeability

From PMC5466536 (British Journal of Pharmacology, 2017)
